# Key:
# [1] = test system: Candida albicans; assay: Antifungal activity against Candida albicans SC5314 after 24 hrs; format: functional; settings: SC5314, 24 h
# Summary of the method: (§1)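 C. albicans SC5314 or S. cerevisiae BY4741a (S288C derivative) grown 12 h at 30 °C, 200 rpm in YPD. 3×10^4 cells seeded per well of a 96-well plate with 1:2 serial dilutions of compound (stocks in 20% v/v DMSO and medium). DMSO and medium served as controls. Growth was scored visually after 24 h at 30 °C. MIC was taken as the well before first growth. Run twice.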
# [2] = test system: Schizosaccharomyces pombe; assay: Antifungal activity against Schizosaccharomyces pombe after 24 hrs; format: functional
# Summary of the method: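 S. pombe NJ2 h⁻ (ura4-D18 leu1-32 ade6-M210 his7-366) precultured 12 h at 30 °C, 200 rpm in yeast extract broth (YE). 3×10^4 cells were exposed in 96-well plates to 1:2 serial dilutions of compound (stocks in 20% v/v DMSO and medium), with DMSO and medium controls. Growth was read visually at 24 h, 30 °C. MIC was the well preceding first visible growth. Duplicate experiments.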
# [3] = test system: Saccharomyces cerevisiae; assay: Antifungal activity against Saccharomyces cerevisiae BY4741a after 24 hrs; format: functional; summary of the method: as §1
# [4] = Lipophilicity, log P of the compound; format: physicochemical; settings: octanol/water
smiles,measurement,setting,value
CC1=[N+](CCCS(=O)(=O)[O-])c2ccccc2C1(C)C,MIC,[1],1000 µg/mL
same,MIC,[2],1000 µg/mL
same,MIC,[3],1000 µg/mL
same,logP,[4],-4.33
CCCCCCCC[N+]1=C(C)C(C)(C)c2ccccc21.[I-],MIC,[1],1000 µg/mL
same,MIC,[2],62.5 µg/mL
same,MIC,[3],62.5 µg/mL
same,logP,[4]; read-out: logP,2.77
CCCCCCCCCC[n+]1c(C)sc2ccccc21.[Br-],MIC,[1],250 µg/mL
same,MIC,[2],7.8 µg/mL
same,MIC,[3],3.9 µg/mL
same,logP,[4]; read-out: logP,3.39
Cc1sc2ccccc2[n+]1C.[I-],MIC,[1],1000 µg/mL
same,MIC,[2],500 µg/mL
same,MIC,[3],500 µg/mL
same,logP,[4]; read-out: logP,-1.08
CC[n+]1c(C)sc2ccccc21.[I-],MIC,[1],1000 µg/mL
same,MIC,[2],250 µg/mL
same,MIC,[3],500 µg/mL
same,logP,[4]; read-out: logP,-0.701
CCCCCCCCCC[N+]1=C(C)C(C)(C)c2ccccc21.[I-],MIC,[1],500 µg/mL
same,MIC,[2],15.6 µg/mL
same,MIC,[3],15.6 µg/mL
same,logP,[4]; read-out: logP,3.78
CCCC[N+]1=C(C)C(C)(C)c2ccccc21.[I-],MIC,[1],1000 µg/mL
same,MIC,[2],250 µg/mL
same,MIC,[3],250 µg/mL
same,logP,[4]; read-out: logP,0.747
CCCCCC[n+]1c(C)sc2ccccc21.[Br-],MIC,[1],1000 µg/mL
same,MIC,[2],250 µg/mL
same,MIC,[3],62.5 µg/mL
same,logP,[4]; read-out: logP,1.37
C[C@@H]1[C@H](O)[C@@H](C)/C=C/C=C/C=C/C=C/C=C/C=C/C=C/[C@H](O[C@@H]2O[C@H](C)[C@@H](O)[C@H](N)[C@@H]2O)C[C@@H]2O[C@](O)(C[C@@H](O)C[C@@H](O)[C@H](O)CC[C@@H](O)C[C@@H](O)CC(=O)O[C@H]1C)C[C@H](O)[C@H]2C(=O)O [AMPHOTERICIN B],MIC,[1],0.49 µg/mL
same,MIC,[2],0.49 µg/mL
same,MIC,[3],0.49 µg/mL
Cc1nc2ccccc2s1,MIC,[1],1000 µg/mL
same,MIC,[2],250 µg/mL
same,MIC,[3],1000 µg/mL
same,logP,[4]; read-out: logP,2.08
CCC[n+]1c(C)sc2ccccc21.[I-],MIC,[1],1000 µg/mL
same,MIC,[2],250 µg/mL
same,MIC,[3],250 µg/mL
same,logP,[4]; read-out: logP,-0.199
CCCCCCCCC[N+]1=C(C)C(C)(C)c2ccccc21.[I-],MIC,[1],1000 µg/mL
same,MIC,[2],31.3 µg/mL
same,MIC,[3],31.3 µg/mL
same,logP,[4]; read-out: logP,3.27
CCCC[n+]1c(C)sc2ccccc21.[Br-],MIC,[1],1000 µg/mL
same,MIC,[2],250 µg/mL
same,MIC,[3],250 µg/mL
same,logP,[4]; read-out: logP,0.36
Cc1sc2ccccc2[n+]1CCCCS(=O)(=O)[O-],MIC,[1],1000 µg/mL
same,MIC,[2],1000 µg/mL
same,MIC,[3],1000 µg/mL
same,logP,[4],-4.411
CC1=Nc2ccccc2C1(C)C,MIC,[1],500 µg/mL
same,MIC,[2],250 µg/mL
same,MIC,[3],1000 µg/mL
same,logP,[4]; read-out: logP,3.29
CCCCCCC[N+]1=C(C)C(C)(C)c2ccccc21.[I-],MIC,[1],1000 µg/mL
same,MIC,[2],62.5 µg/mL
same,MIC,[3],125 µg/mL
same,logP,[4]; read-out: logP,2.26
c1ccc2[nH]c(-c3cscn3)nc2c1 [THIABENDAZOLE],MIC,[1],1000 µg/mL
same,MIC,[2],31.2 µg/mL
same,MIC,[3],1000 µg/mL
CCCCCCCCC[n+]1c(C)sc2ccccc21.[Br-],MIC,[1],500 µg/mL
same,MIC,[2],31.3 µg/mL
same,MIC,[3],7.8 µg/mL
same,logP,[4]; read-out: logP,2.89
CCCCCCC[n+]1c(C)sc2ccccc21.[Br-],MIC,[1],1000 µg/mL
same,MIC,[2],125 µg/mL
same,MIC,[3],31.3 µg/mL
same,logP,[4]; read-out: logP,1.88
Cc1sc2ccccc2[n+]1CCCS(=O)(=O)[O-],MIC,[1],1000 µg/mL
same,MIC,[2],1000 µg/mL
same,MIC,[3],1000 µg/mL
same,logP,[4],-4.576
CC1=[N+](Cc2ccccc2)c2ccccc2C1(C)C.[Br-],MIC,[1],1000 µg/mL
same,MIC,[2],1000 µg/mL
same,MIC,[3],1000 µg/mL
same,logP,[4]; read-out: logP,0.904
CCCCC[N+]1=C(C)C(C)(C)c2ccccc21.[I-],MIC,[1],1000 µg/mL
same,MIC,[2],125 µg/mL
same,MIC,[3],250 µg/mL
same,logP,[4]; read-out: logP,1.25
CCCCCC[N+]1=C(C)C(C)(C)c2ccccc21.[I-],MIC,[1],1000 µg/mL
same,MIC,[2],125 µg/mL
same,MIC,[3],125 µg/mL
same,logP,[4]; read-out: logP,1.76
CC1=[N+](CCCCS(=O)(=O)[O-])c2ccccc2C1(C)C,MIC,[1],1000 µg/mL
same,MIC,[2],1000 µg/mL
same,MIC,[3],1000 µg/mL
same,logP,[4],-4.114
CC1=[N+](C)c2ccccc2C1(C)C.[I-],MIC,[1],1000 µg/mL
same,MIC,[2],500 µg/mL
same,MIC,[3],500 µg/mL
same,logP,[4]; read-out: logP,-0.691
Cc1sc2ccccc2[n+]1Cc1ccccc1.[Br-],MIC,[1],1000 µg/mL
same,MIC,[2],1000 µg/mL
same,MIC,[3],1000 µg/mL
same,logP,[4]; read-out: logP,0.517
CCCCC[n+]1c(C)sc2ccccc21.[Br-],MIC,[1],1000 µg/mL
same,MIC,[2],250 µg/mL
same,MIC,[3],62.5 µg/mL
same,logP,[4]; read-out: logP,1.25
CCC[N+]1=C(C)C(C)(C)c2ccccc21.[I-],MIC,[1],1000 µg/mL
same,MIC,[2],250 µg/mL
same,MIC,[3],250 µg/mL
same,logP,[4]; read-out: logP,0.188
CCCCCCCC[n+]1c(C)sc2ccccc21.[Br-],MIC,[1],1000 µg/mL
same,MIC,[2],62.5 µg/mL
same,MIC,[3],15.6 µg/mL
same,logP,[4]; read-out: logP,2.38
CC[N+]1=C(C)C(C)(C)c2ccccc21.[I-],MIC,[1],1000 µg/mL
same,MIC,[2],500 µg/mL
same,MIC,[3],500 µg/mL
same,logP,[4]; read-out: logP,-0.315
